Results published in ChEMBL document CHEMBL4725282, “Discovery of a Conformationally Constrained Oxazolidinone with Improved Safety and Efficacy Profiles for the Treatment of Multidrug-Resistant Tuberculosis” (J Med Chem, 2020).
pIC50: −log10 of the molar value. In brackets after ≈: the same amount, converted by molar mass.

Assays:
[1] = tested on: Mycobacterium tuberculosis; assay: Antitubercular activity against Mycobacterium tuberculosis H37Rv incubated for 7 days by microplate alamar blue assay; assay type: functional; settings: 168 h, time 7 day
How it was run: (§1)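 MIC determined by microplate alamar blue assay (MABA) following a published protocol.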

Vero = assay: Cytotoxicity against African green monkey Vero cells assessed as reduction in cell viability measured after 48 hrs by MTT assay; assay type: cell-based; settings: Chlorocebus sabaeus
How it was run: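 Cytotoxicity on Vero or HepG2 cells by MTT assay, run as previously reported.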

[2] = Inhibition of mitochondrial protein synthesis in rat H9c2 cells measured after 5 days by ELISA; assay type: cell-based; settings: H9c2, 120 h
How it was run: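 H9C2 cells in DMEM with 10% FBS, seeded 1500/well. After 18 h, compound added at final 0.03–200 μM (3-fold series), then 5 days at 37 °C, 5% CO2; 0.5% DMSO negative control. MPS inhibition read by MitoBiogenesis In-Cell ELISA; IC50 calculated.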

[3] = Stability in CD-1 mouse liver microsome assessed as parent compound remaining at 1 uM measured after 30 mins in presence of NADPH by LC-MS/MS analysis; assay type: ADME; settings: liver microsomes, read-out: Stabilty
How it was run: (§2)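 Liver microsomes (male CD-1 mouse or pooled human), 1 mg/mL protein, compound 1 µM, 37°C with shaking. Started with 1 mM NADPH or run without cofactor. Quenched with ice-cold ACN/MeOH containing internal standard. Parent quantified by LC-MS/MS; 30 min concentration normalised to time zero.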

[4] = Stability in CD-1 mouse liver microsome at 1 uM measured after 30 mins in absence of NADPH by LC-MS/MS analysis; assay type: ADME; settings: microsomes, 0.5 h; how it was run: as §2
[5] = tested on: Mycobacterium tuberculosis; assay: Antitubercular activity against Mycobacterium tuberculosis isolate 12525 incubated for 7 days by microplate alamar blue assay; assay type: functional; settings: isolate 12525, 168 h, time 7 day; how it was run: as §1
[6] = Terminal half life in Balb/c mouse at 25 mg/kg, po by LC-MS/MS analysis; assay type: ADME, organism-based; settings: in vivo, read-out: beta t1/2 (converted)
How it was run: (§3)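 Female BALB/c mice, 20-25 g, five per route. Dosed 25 mg/kg p.o. in 0.5% carboxymethyl cellulose or 2.5 mg/kg i.v. in 10% DMSO/saline. Blood sampled 5 min-72 h (p.o.) or 2 min-48 h (i.v.), quantified by LC/MS/MS with ESI+. Parameters by non-compartmental analysis; F = (AUCpo×dose_iv)/(AUCiv×dose_po)×100%.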

[7] = Tmax in Balb/c mouse at 25 mg/kg, po by LC-MS/MS analysis; assay type: ADME, organism-based; settings: in vivo; how it was run: as §3
[8] = Cmax in Balb/c mouse at 25 mg/kg, po by LC-MS/MS analysis; assay type: ADME, organism-based; set-up: route oral, dose 25 mg/kg; settings: in vivo
How it was run: (§4)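 Female BALB/c mice (20–25 g), five per route. Oral dose 25 mg/kg in 0.5% carboxymethyl cellulose; i.v. dose 2.5 mg/kg in 10% DMSO/physiological saline. Blood sampled 5 min–72 h after p.o. and 2 min–48 h after i.v. Analyte quantified by LC/MS/MS (ESI positive, C18, isocratic methanol/water). Parameters from non-compartmental analysis.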

[9] = AUC (0 to t) in Balb/c mouse at 25 mg/kg, po by LC-MS/MS analysis; assay type: ADME, organism-based; set-up: dose 25 mg/kg; settings: in vivo; how it was run: as §4
[10] = AUC (0 to infinity) in Balb/c mouse at 25 mg/kg, po by LC-MS/MS analysis; assay type: ADME, organism-based; set-up: route oral, time infinity, dose 25 mg/kg; settings: in vivo; how it was run: as §4
[11] = MRT (0 to t) in Balb/c mouse at 25 mg/kg, po by LC-MS/MS analysis; assay type: ADME, organism-based; settings: in vivo; how it was run: as §4
[12] = MRT (0 to infinity) in Balb/c mouse at 25 mg/kg, po by LC-MS/MS analysis; assay type: ADME, organism-based; settings: in vivo; how it was run: as §4
[13] = Mycobacterium tuberculosis, H37Rv, read-out: MIC

| Structure (SMILES) | MIC [1, 13] | IC50 (Vero) | pIC50 [2] | other results |
| --- | --- | --- | --- | --- |
| O=C1O[C@@H](CO)[C@H]2COc3cc(N4CCSCC4)c(F)cc3N12 (racemic) | > 32 µg/mL |  |  |  |
| O=C(NC[C@@H]1OC(=O)N2c3cc(F)c(N4C5CCC4CSC5)cc3OC[C@@H]12)C1CCC1 | 0.97 µg/mL (≈ 2.17 µM) | 34.7 µg/mL (≈ 77.5 µM) |  |  |
| CC(C)C(=O)NC[C@@H]1OC(=O)N2c3cc(F)c(N4CCSCC4)cc3OC[C@@H]12 | 0.1 µg/mL (≈ 0.244 µM) |  | < 4.00 | remaining at 0.5 h, 1 µM [3]: 6.02%; Stabilty [4]: Stable |
| CC(=O)OC[C@@H]1OC(=O)N2c3cc(F)c(N4CCSCC4)cc3OC[C@@H]12 | > 1 µg/mL |  |  |  |
| CO[C@H]1/C=C/O[C@@]2(C)Oc3c(C)c(O)c4c(O)c(c(/C=N/N5CCN(C)CC5)c(O)c4c3C2=O)NC(=O)/C(C)=C\C=C\[C@H](C)[C@H](O)[C@@H](C)[C@@H](O)[C@@H](C)[C@H](OC(C)=O)[C@@H]1C [RIFAMPIN] |  |  |  | MIC [5]: > 10 µg/mL |
| O=C1O[C@@H](Cn2ccnn2)[C@@H]2COc3cc(N4CC5(COC5)C4)c(F)cc3N12 | > 32 µg/mL | > 64 µg/mL |  |  |
| CC(=O)NC[C@@H]1OC(=O)N2c3cc(F)c(N4CC5(COC5)C4)cc3OC[C@@H]12 | 3.92 µg/mL (≈ 10.4 µM) |  |  |  |
| CC(=O)NC[C@@H]1OC(=O)N2c3cc(F)c(N4CCOCC4)cc3OC[C@@H]12 | 0.89 µg/mL (≈ 2.44 µM) | > 64 µg/mL | 4.29 |  |
| NC[C@@H]1OC(=O)N2c3cc(F)c(N4CCSCC4)cc3OC[C@@H]12 (racemic) |  |  |  | MIC [1]: 0.1 µg/mL (≈ 0.295 µM) |
| O=C(NC[C@@H]1OC(=O)N2c3cc(F)c(N4CCSCC4)cc3OC[C@@H]12)C1CCC1 | 0.03 µg/mL (≈ 0.0712 µM) |  | 4.27 | remaining at 0.5 h, 1 µM [3]: 4%; Stabilty [4]: Stable |
| NC[C@@H]1OC(=O)N2c3cc(F)c(N4CCSCC4)cc3OC[C@@H]12 |  | 36 µg/mL (≈ 106 µM) | < 4.00 | MIC [1]: 0.03 µg/mL (≈ 0.0884 µM); remaining at 0.5 h, 1 µM [3]: 15.8%; Stabilty [4]: Stable |
| COC(=O)NC[C@@H]1OC(=O)N2c3cc(F)c(N4C5CCC4CSC5)cc3OC[C@@H]12 | 1.68 µg/mL (≈ 3.97 µM) | > 64 µg/mL |  |  |
| O=C(NC[C@@H]1OC(=O)N2c3cc(F)c(N4C5CCC4CSC5)cc3OC[C@@H]12)c1ccncc1 | 2.83 µg/mL (≈ 6.01 µM) | > 64 µg/mL |  |  |
| CC(=O)NC[C@@H]1OC(=O)N2c3cc(F)c(N4CCS(=O)(=O)CC4)cc3OC[C@@H]12 | 0.93 µg/mL (≈ 2.25 µM) |  | 4.59 | half-life [6]: 7.64 h; Tmax [7]: 1 h; Cmax [8]: 118 ng/mL; AUC(0-t) [9]: 1250 ng·h/mL; AUC(0-inf) [10]: 1480 ng·h/mL; MRT last [11]: 10.3 h; MRT inf [12]: 14.3 h |
| CC(=O)NC[C@@H]1OC(=O)N2c3cc(F)c(N4CCSCC4)cc3OC[C@@H]12 (racemic) |  |  |  | MIC [1]: 0.16 µg/mL (≈ 0.419 µM) |
| O=C(NC[C@@H]1OC(=O)N2c3cc(F)c(N4CC5(COC5)C4)cc3OC[C@@H]12)C1CCC1 | 4.2 µg/mL (≈ 10.1 µM) |  |  |  |
| CC(=O)N(C[C@@H]1OC(=O)N2c3cc(F)c(N4CCSCC4)cc3OC[C@@H]12)C(C)=O | 0.34 µg/mL (≈ 0.803 µM) | > 64 µg/mL |  |  |
| O=C1O[C@@H](CNc2ccon2)[C@@H]2COc3cc(N4CCSCC4)c(F)cc3N12 | 0.03 µg/mL (≈ 0.0738 µM) |  | < 4.00 | remaining at 0.5 h, 1 µM [3]: 0%; Stabilty [4]: Stable |
| CNC[C@@H]1OC(=O)N2c3cc(F)c(N4CCSCC4)cc3OC[C@@H]12 | > 32 µg/mL | 46.5 µg/mL (≈ 132 µM) |  |  |
| COC(=O)NC[C@@H]1OC(=O)N2c3cc(F)c(N4CCSCC4)cc3OC[C@@H]12 | 0.03 µg/mL (≈ 0.0755 µM) |  | < 4.00 | remaining at 0.5 h, 1 µM [3]: 3.59%; Stabilty [4]: Stable |

| Structure (SMILES) | MIC [1, 13] | IC50 (Vero) | pIC50 [2] | other results |
| --- | --- | --- | --- | --- |
| CC(=O)NC[C@@H]1OC(=O)N2c3cc(F)c(N4C5CCC4CSC5)cc3OC[C@@H]12 | 0.92 µg/mL (≈ 2.26 µM) | 58.5 µg/mL (≈ 144 µM) |  |  |
| O=C(NC[C@@H]1OC(=O)N2c3cc(F)c(N4CC5(COC5)C4)cc3OC[C@@H]12)C1CC1 | 3.09 µg/mL (≈ 7.66 µM) |  |  |  |
| O=C(NC[C@@H]1OC(=O)N2c3cc(F)c(N4C5CCC4CSC5)cc3OC[C@@H]12)c1cnccn1 | > 32 µg/mL | 9.53 µg/mL (≈ 20.2 µM) |  |  |
| O=C1O[C@@H](Cn2ccnn2)[C@@H]2COc3cc(N4CCSCC4)c(F)cc3N12 | 0.23 µg/mL (≈ 0.588 µM) |  | < 4.00 | remaining at 0.5 h, 1 µM [3]: 21.7%; Stabilty [4]: Stable |
| O=C(NC[C@@H]1OC(=O)N2c3cc(F)c(N4C5CCC4CSC5)cc3OC[C@@H]12)C1CC1 | 0.98 µg/mL (≈ 2.26 µM) | > 64 µg/mL |  |  |
| CS(=O)(=O)NC[C@@H]1OC(=O)N2c3cc(F)c(N4CCSCC4)cc3OC[C@@H]12 | 3.9 µg/mL (≈ 9.34 µM) |  |  |  |
| O=C1O[C@@H](CNc2ccon2)[C@@H]2COc3cc(N4C5CCC4CSC5)c(F)cc3N12 | 2.52 µg/mL (≈ 5.83 µM) | > 64 µg/mL |  |  |
| CC(=O)N(C)C[C@@H]1OC(=O)N2c3cc(F)c(N4CCSCC4)cc3OC[C@@H]12 | > 1 µg/mL |  |  |  |
| O=C(NC[C@@H]1OC(=O)N2c3cc(F)c(N4CCSCC4)cc3OC[C@@H]12)c1ccncc1 | 0.16 µg/mL (≈ 0.36 µM) |  | < 4.00 | remaining at 0.5 h, 1 µM [3]: 20.8%; Stabilty [4]: Stable |
| CC(C)C(=O)NC[C@@H]1OC(=O)N2c3cc(F)c(N4C5CCC4CSC5)cc3OC[C@@H]12 | 1.48 µg/mL (≈ 3.4 µM) | > 64 µg/mL |  |  |
| CC(=O)NC[C@@H]1OC(=O)N2c3cc(F)c(N4CCSCC4)cc3OC[C@H]12 (racemic) | > 32 µg/mL |  |  |  |
| O=C1O[C@@H](Cn2ccnn2)[C@@H]2COc3cc(N4C5CCC4CSC5)c(F)cc3N12 | > 32 µg/mL | > 64 µg/mL |  |  |
| O=C(NC[C@@H]1OC(=O)N2c3cc(F)c(N4CCSCC4)cc3OC[C@@H]12)C1CC1 | 0.03 µg/mL (≈ 0.0736 µM) |  | < 4.00 | remaining at 0.5 h, 1 µM [3]: 15%; Stabilty [4]: Stable |
| O=C1O[C@@H](CO)[C@@H]2COc3cc(N4CCSCC4)c(F)cc3N12 (racemic) | 3.79 µg/mL (≈ 11.1 µM) |  |  |  |
| O=C(NC[C@@H]1OC(=O)N2c3cc(F)c(N4CCSCC4)cc3OC[C@@H]12)c1cnccn1 | 0.12 µg/mL (≈ 0.269 µM) | 40.7 µg/mL (≈ 91.3 µM) | < 4.00 | remaining at 0.5 h, 1 µM [3]: 6.85%; Stabilty [4]: Stable |
| CC(=O)NC[C@@H]1OC(=O)N2c3cc(F)c(N4CCC(F)(F)CC4)cc3OC[C@@H]12 | 0.91 µg/mL (≈ 2.28 µM) |  | 4.99 |  |
| CC(=O)NC[C@H]1OC(=O)N2c3cc(F)c(N4CCSCC4)cc3OC[C@H]12 | > 32 µg/mL |  |  |  |
| CC(=O)NC[C@@H]1OC(=O)N2c3ccc(N4CCSCC4)cc3OC[C@@H]12 | 0.79 µg/mL (≈ 2.17 µM) | > 64 µg/mL |  |  |
| NC[C@@H]1OC(=O)N2c3cc(F)c(N4CCSCC4)cc3OC[C@H]12 (racemic) | > 32 µg/mL |  |  |  |
